Experimental data: ChEMBL document CHEMBL4665879, “Design, synthesis and evaluation of a baicalin and berberine hybrid compound as therapeutic agent for ulcerative colitis” (2020)
Calls of active or inactive are those of the source. The calls are words filed in the database; no cut-off is given here.

Assays:
Staphylococcus aureus = assay: Antibacterial activity against Staphylococcus aureus 261112-5 after 24 hrs by microdilution method; assay type: functional, organism-based
Outline: (§1)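 Broth microdilution in Mueller Hinton medium, drug media diluted 1:2.5 to 1:640 and sterilized with circulating steam; pure water as control. Four to five colonies grown in nutrient broth 8 h at 37 °C and diluted to 1.5×10^5 CFU/mL. 0.1 ml per well, incubated 37 °C for 24 h; MIC read by observation.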

Mus musculus [1] = assay: Anti-ulcerative colitis activity in DSS-induced BALB/c mouse ulcerative colitis model assessed as colon length/colon weight ratio at 50 mg/kg administrated for 14 days (reference value: 22.608 +/- 2.655 cm/g); assay type: functional; conditions: time 14 day
Outline: (§2)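 Male SPF BALB/c mice (18–22 g), n = 8 per group. Colitis induced with freshly prepared 5% DSS (MW 36,000–50,000) in pure water as drinking water ad libitum for 7 days. Treatment at 50 mg/kg ran from day 1 for 14 days; control and model groups received pure water. Mice sacrificed after 14 days of treatment. Data as means ± S.E.M.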

Mus musculus [2] = assay: Anti-inflammatory activity against DSS-induced ulcerative colitis BALB/c mouse model assessed as reduction in TNF-alpha protein expression in colon tissue at 50 mg/kg administrated for 14 days by Western blot analysis; assay type: functional, organism-based; conditions: time 14.0 day; outline: as §2
Salmonella typhi = assay: Antibacterial activity against Typhoid bacillus 50071-16 after 24 hrs by microdilution method; assay type: functional, organism-based; conditions: Salmonella enterica subsp. enterica serovar Typhi
Outline: (§3)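 Test agents diluted in culture medium at ratios 1:2.5 to 1:640 (twofold series) and steam-sterilized; pure water as control. Inoculum from 4–5 colonies grown in nutrient broth 8 h at 37 °C, then diluted to 1.5×10^5 CFU/mL. Broth microdilution in 96-well plate, 0.1 ml strain suspension per well, 37 °C 24 h; MIC read visually.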

Mus musculus [3] = assay: Anti-ulcerative colitis activity in DSS-induced BALB/c mouse ulcerative colitis model assessed as reduction in colon damage at 50 mg/kg administrated for 14 days by H and E staining analysis; assay type: functional, organism-based; conditions: time 14.0 day; outline: as §2
Pseudomonas aeruginosa = assay: Antibacterial activity against Pseudomonas aeruginosa 10211 incubated for 24 hrs; assay type: functional, organism-based; outline: as §1
Mus musculus [4] = assay: Anti-inflammatory activity against DSS-induced ulcerative colitis BALB/c mouse model assessed as reduction in IL-6 protein expression in colon tissue at 50 mg/kg administrated for 14 days by Western blot analysis; assay type: functional, organism-based; conditions: time 14.0 day; outline: as §2
Mus musculus [5] = assay: Anti-inflammatory activity against DSS-induced ulcerative colitis BALB/c mouse model assessed as reduction in IL-1beta mRNA expression in colon tissue at 50 mg/kg administrated for 14 days by RT-qPCR analysis; assay type: functional, organism-based; conditions: time 14.0 day; outline: as §2
Mus musculus [6] = assay: Anti-inflammatory activity against DSS-induced ulcerative colitis BALB/c mouse model assessed as reduction in IL-6 mRNA expression in colon tissue at 50 mg/kg administrated for 14 days by RT-qPCR analysis; assay type: functional, organism-based; conditions: time 14.0 day; outline: as §2
Mus musculus [7] = assay: Anti-ulcerative colitis activity in DSS-induced BALB/c mouse ulcerative colitis model assessed as colon weight at 50 mg/kg administrated for 14 days (reference value: 0.369 +/- 0.023 g); assay type: functional; conditions: time 14 day; outline: as §2
Streptococcus pyogenes = assay: Antibacterial activity against streptococcus hemolyticus 32210 after 24 hrs by microdilution method; assay type: functional, organism-based; outline: as §1
Mus musculus [8] = assay: Anti-ulcerative colitis activity in DSS-induced BALB/c mouse ulcerative colitis model of assessed as reduction in disease activity index at 50 mg/kg administrated for 14 days; assay type: functional, organism-based; conditions: time 14.0 day; outline: as §2
Mus musculus [9] = assay: Anti-ulcerative colitis activity in DSS-induced BALB/c mouse ulcerative colitis model assessed as decrease in spleen weight at 50 mg/kg administrated for 14 days; assay type: functional, organism-based; conditions: time 14.0 day; outline: as §2
Mus musculus [10] = assay: Anti-ulcerative colitis activity in DSS-induced BALB/c mouse ulcerative colitis model assessed as increase in cecum weight at 50 mg/kg administrated for 14 days; assay type: functional, organism-based; conditions: time 14.0 day; outline: as §2
Mus musculus [11] = assay: Anti-inflammatory activity against DSS-induced ulcerative colitis BALB/c mouse model assessed as reduction in IL-1beta protein expression in colon tissue at 50 mg/kg administrated for 14 days by Western blot analysis; assay type: functional, organism-based; conditions: time 14.0 day; outline: as §2
[12] = system: Salmonella enterica subsp. enterica serovar Paratyphi B; assay: Antibacterial activity against Salmonella paratyphi B 0039 after 24 hrs by microdilution method; assay type: functional, organism-based; conditions: 39; outline: as §3
Mus musculus [13] = assay: Anti-ulcerative colitis activity in DSS-induced BALB/c mouse ulcerative colitis model assessed as colon length at 50 mg/kg administrated for 14 days (reference value: 8.350 +/- 1.111 cm); assay type: functional; conditions: time 14 day; outline: as §2
Mus musculus [14] = assay: Anti-inflammatory activity against DSS-induced ulcerative colitis BALB/c mouse model assessed as reduction in TNF-alpha mRNA expression in colon tissue at 50 mg/kg administrated for 14 days by RT-qPCR analysis; assay type: functional, organism-based; conditions: time 14.0 day; outline: as §2
Escherichia coli = assay: Antibacterial activity against Escherichia coli 44113-5 after 24 hrs by microdilution method; assay type: functional, organism-based; outline: as §1
Candida albicans = assay: Antifungal activity against Candida albicans 98001 after 24 hrs by microdilution method; assay type: functional, organism-based; outline: as §1
Streptococcus pneumoniae = assay: Antibacterial activity against Streptococcus pneumoniae 32215 after 24 hrs by microdilution method; assay type: functional, organism-based; outline: as §1
Mus musculus [15] = assay: Anti-ulcerative colitis activity in DSS-induced BALB/c mouse ulcerative colitis model assessed as inhibited inflammation in colon at 50 mg/kg administrated for 14 days by H and E staining analysis; assay type: functional, organism-based; conditions: time 14.0 day; outline: as §2
Mus musculus [16] = assay: Anti-inflammatory activity against DSS-induced ulcerative colitis BALB/c mouse model assessed as reduction in mast cells infiltration in colon tissue at 50 mg/kg administrated for 14 days by aldehyde-fuchsin orange G staining based assay; assay type: functional, organism-based; conditions: time 14.0 day; outline: as §2
Mus musculus [17] = assay: Anti-inflammatory activity against DSS-induced ulcerative colitis BALB/c mouse model assessed as reduction in MPO activity in colon tissue at 50 mg/kg administrated for 14 days by colorimetric method; assay type: functional, organism-based; conditions: time 14.0 day; outline: as §2
Mus musculus [18] = assay: Anti-inflammatory activity against DSS-induced ulcerative colitis BALB/c mouse model assessed as increase in SOD levels in colon tissue at 50 mg/kg administrated for 14 days by xanthine oxidase based method; assay type: functional, organism-based; conditions: time 14.0 day; outline: as §2
Mus musculus [19] = assay: Anti-ulcerative colitis activity in DSS-induced BALB/c mouse ulcerative colitis model assessed as promoted regeneration of intestinal mucosa at 50 mg/kg administrated for 14 days by H and E staining analysis; assay type: functional, organism-based; conditions: time 14.0 day; outline: as §2
Mus musculus [20] = assay: Anti-inflammatory activity against DSS-induced ulcerative colitis BALB/c mouse model assessed as reduction in colon macroscopic scores at 50 mg/kg administrated for 14 days; assay type: functional, organism-based; conditions: time 14.0 day; outline: as §2
Mus musculus [21] = assay: Anti-ulcerative colitis activity in DSS-induced BALB/c mouse ulcerative colitis model assessed as decrease in histological scores at 50 mg/kg administrated for 14 days by H and E staining analysis; assay type: functional, organism-based; conditions: time 14.0 day; outline: as §2

SMILES | Activity (Staphylococcus aureus) | Ratio (Mus musculus [1]) | Activity (Mus musculus [2]) | Activity (Salmonella typhi) | Activity (Mus musculus [3]) | Activity (Pseudomonas aeruginosa) | Activity (Mus musculus [4]) | Activity (Mus musculus [5]) | Activity (Mus musculus [6]) | Activity (Mus musculus [7]) | Activity (Streptococcus pyogenes) | Activity (Mus musculus [8]) | Activity (Mus musculus [9]) | Activity (Mus musculus [10]) | Activity (Mus musculus [11]) | Activity [12] | Activity (Mus musculus [13]) | Activity (Mus musculus [14]) | Activity (Escherichia coli) | Activity (Candida albicans) | further results
O=C(O)[C@H]1O[C@@H](Oc2cc3oc(-c4ccccc4)cc(=O)c3c(O)c2O)[C@H](O)[C@@H](O)[C@@H]1O [BAICALIN] | inactive | 24.172 | inactive | inactive | inactive | inactive | inactive | inactive | inactive | 0.369 g | inactive | inactive | inactive | inactive | inactive | inactive | 8.74 cm | inactive | inactive | inactive | Activity (Streptococcus pneumoniae): inactive
COc1ccc2cc3[n+](cc2c1OCCCCOC(=O)[C@H]1O[C@@H](Oc2cc4oc(-c5ccccc5)cc(=O)c4c(O)c2O)[C@H](O)[C@@H](O)[C@@H]1O)CCc1cc2c(cc1-3)OCO2 | Active | 29.769 | Active | Active | Active | Active | Active | Active | Active | 0.311 g | Active | Active | Active | Active | Active | Active | 9.288 cm | Active | Active | Active | Activity (Mus musculus [15]): Active; Activity (Mus musculus [16]): Active; Activity (Mus musculus [17]): Active; Activity (Mus musculus [18]): Active; Activity (Mus musculus [19]): Active; Activity (Streptococcus pneumoniae): Active; Activity (Mus musculus [20]): Active; Activity (Mus musculus [21]): Active
COc1ccc2cc3[n+](cc2c1OC)CCc1cc2c(cc1-3)OCO2.[Cl-] [BERBERINE CHLORIDE] | Active | 28.175 | Active | Active | Active | Active | Active | Active | Active | 0.315 g | Active | Active | inactive | Active | Active | Active | 8.95 cm | Active | Active | Active | Activity (Mus musculus [15]): Active; Activity (Mus musculus [16]): Active; Activity (Mus musculus [17]): Active; Activity (Mus musculus [19]): Active; Activity (Streptococcus pneumoniae): Active; Activity (Mus musculus [21]): Active
